The test system of assay [1] is MCF-7. Kind of assay: antiproliferative assay, MCF-7. The note with it: Homo sapiens, MCF7, read-out: IC50 MCF-7. In kind it is cell-based. An outline of the steps:
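Run as an antiproliferative screen on human cancer lines alongside the normal mammary epithelial line MCF-10, with a positive control included. The highest test concentration was 33.3 μM.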

In assay [2] the test system is MCF-10. Put plainly: antiproliferative assay, normal mammary epithelial cell line MCF-10. The format is cell-based. The note with it: Homo sapiens, MCF10, read-out: IC50 MCF-10. An outline of the steps: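 Human cancer and normal mammary epithelial lines were tested in an antiproliferative assay. Shikonin served as the positive control. The highest test concentration was 33.3 μM.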

Some results are limits rather than exact numbers.

In general, IC50 refers to the midpoint of a concentration-inhibition curve. Turning to `COc1cccc2c1C(=O)c1c(O)c3c(c(O)c1C2=O)C[C@@](O)(C(=O)CO)C[C@@H]3O[C@H]1C[C@H](N)[C@H](O)[C@H](C)O1` [Doxorubicin, reference compound], the IC50 in assay [1] was determined as 1.17 µM. With `O=C1C2=C(C(=O)c3ccccc31)C(O)C1=C(O)CC(c3ccccc3)C1=C2O` (stereo not drawn) [Compound 4a], the IC50 in assay [1] and in assay [2] was over 33.3 µM throughout.

Source of the values: PMC5474392 (Bioorganic & medicinal chemistry letters, 2016).
